Data published in ChEMBL document CHEMBL1123434, “Thiazole-4-carboxamide adenine dinucleotide (TAD). Analogues stable to phosphodiesterase hydrolysis” (J Med Chem, 1986).

What was measured:
[1] = species: Mus musculus; assay: Compound was tested for its degradation by TAD-phosphodiesterase; format: functional
Summary of the method: (§1)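 Dinucleotide incubated as substrate at 7.5 mM in 0.03 M Tris-MgCl2, pH 7.6, for 30 min with enzyme: line 1, partially purified TAD-phosphodiesterase from colon-38 carcinoma cells; line 2, snake venom phosphodiesterase. Degradation quantified by HPLC as AMP or TRMP formed, or parent dinucleotide lost, depending on substrate. Expressed relative to TAD hydrolysis set at 100%.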

[2] = molecular target: Inosine-5'-monophosphate dehydrogenase 2 (Mus musculus, UniProt P24547); assay: Compound was tested for inhibitory activity against Inosine-5'-monophosphate dehydrogenase, the type of inhibition in not competitive
Sequence of Inosine-5'-monophosphate dehydrogenase 2 (P24547 whole entry): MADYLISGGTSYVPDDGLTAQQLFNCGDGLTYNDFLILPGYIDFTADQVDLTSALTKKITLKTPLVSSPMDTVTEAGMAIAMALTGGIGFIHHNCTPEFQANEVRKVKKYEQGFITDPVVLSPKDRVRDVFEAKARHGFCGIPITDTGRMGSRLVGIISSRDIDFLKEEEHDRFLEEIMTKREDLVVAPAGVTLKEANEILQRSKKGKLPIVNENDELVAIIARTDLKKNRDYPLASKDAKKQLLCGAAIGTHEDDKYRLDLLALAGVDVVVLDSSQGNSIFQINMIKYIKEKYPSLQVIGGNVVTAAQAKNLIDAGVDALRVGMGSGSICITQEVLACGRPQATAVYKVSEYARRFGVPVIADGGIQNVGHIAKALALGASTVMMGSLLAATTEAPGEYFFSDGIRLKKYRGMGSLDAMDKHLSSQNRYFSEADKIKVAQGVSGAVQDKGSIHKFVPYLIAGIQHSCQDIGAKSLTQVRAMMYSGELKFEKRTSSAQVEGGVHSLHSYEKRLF
Summary of the method: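 Partially purified IMP dehydrogenase; kinetics run at 3 inhibitor concentrations against 6 levels of substrate NAD or IMP (0.25, 0.5, 1, 2, 4 and 6 × Km). Inhibition type judged from these kinetics.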

[3] = system: snake; assay: Compound was tested for its degradation by venom phosphodiesterase; format: functional; summary of the method: as §1
[4] = system: P388; assay: The cytotoxic concentration against P388 leukemia cell; format: functional; conditions: Mus musculus, read-out: ID50 (the source's name)
[5] = system: P388; assay: The influence (100 uM) on Guanine nucleotide pools of Natural P388 resistant cell lines measured as conc. of GMP; format: functional, Mus musculus
Summary of the method: (§2)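 Log-phase P388/S (parental) or P388/R cells (TR-resistant, selected to grow in 1 mM TR) exposed 18 h to the stated concentration. Cells then washed in cold saline, extracted with cold 10% TCA and neutralized with tri-n-octylamine/freon. GMP, GDP and GTP quantified by SAX HPLC: 0.03 M ammonium phosphate pH 3.5, then gradient to 0.6 M, pH 3.8. Values as nmol/10^6 cells.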

[6] = system: P388; assay: The influence (50 uM) on Guanine nucleotide pools of Natural P388 resistant cell lines measured as conc. of GMP; format: functional, Mus musculus; summary of the method: as §2
[7] = system: P388; assay: The influence (50 uM) on Guanine nucleotide pools of Natural P388 resistant cell lines measured as conc. of GDP; format: functional, Mus musculus; summary of the method: as §2
[8] = system: P388; assay: The influence (100 uM) on Guanine nucleotide pools of Natural P388 sensitive cell lines measured as conc. of GMP; format: functional, Mus musculus; summary of the method: as §2
[9] = system: P388; assay: The influence (100 uM) on Guanine nucleotide pools of Natural P388 resistant cell lines measured as conc. of GDP; format: functional, Mus musculus; summary of the method: as §2
[10] = system: P388; assay: The influence (100 uM) on Guanine nucleotide pools of Natural P388 sensitive cell lines measured as conc. of GTP; format: functional, Mus musculus; summary of the method: as §2
[11] = system: P388; assay: The influence (50 uM) on Guanine nucleotide pools of Natural P388 sensitive cell lines measured as conc. of GTP; format: functional, Mus musculus; summary of the method: as §2
[12] = system: P388; assay: The influence (100 uM) on Guanine nucleotide pools of Natural P388 resistant cell lines measured as conc. of GTP; format: functional, Mus musculus; summary of the method: as §2
[13] = system: P388; assay: The influence (100 uM) on Guanine nucleotide pools of Natural P388 sensitive cell lines measured as conc. of GDP; format: functional, Mus musculus; summary of the method: as §2
[14] = system: P388; assay: The influence (50 uM) on Guanine nucleotide pools of Natural P388 sensitive cell lines measured as conc. of GMP; format: functional, Mus musculus; summary of the method: as §2
[15] = system: P388; assay: The influence (50 uM) on Guanine nucleotide pools of Natural P388 sensitive cell lines measured as conc. of GDP; format: functional, Mus musculus; summary of the method: as §2
[16] = system: P388; assay: The influence (50 uM) on Guanine nucleotide pools of Natural P388 resistant cell lines measured as conc. of GTP; format: functional, Mus musculus; summary of the method: as §2
[17] = system: P388; assay: The influence (2.5 uM) on Guanine nucleotide pools of Natural P388 sensitive cell lines measured as conc. of GDP; format: functional, Mus musculus; summary of the method: as §2
[18] = system: P388; assay: The influence (2.5 uM) on Guanine nucleotide pools of Natural P388 resistant cell lines measured as conc. of GMP; format: functional, Mus musculus; summary of the method: as §2
[19] = system: P388; assay: The influence (2.5 uM) on Guanine nucleotide pools of Natural P388 resistant cell lines measured as conc. of GTP; format: functional, Mus musculus; summary of the method: as §2
[20] = system: P388; assay: The influence (5 uM) on Guanine nucleotide pools of Natural P388 sensitive cell lines measured as conc. of GDP; format: functional, Mus musculus; summary of the method: as §2
[21] = system: P388; assay: The influence (2.5 uM) on Guanine nucleotide pools of Natural P388 resistant cell lines measured as conc. of GDP; format: functional, Mus musculus; summary of the method: as §2
[22] = system: P388; assay: The influence (5000 uM) on Guanine nucleotide pools of Natural P388 resistant cell lines measured as conc. of GDP; format: functional, Mus musculus; summary of the method: as §2
[23] = system: P388; assay: The influence (2.5 uM) on Guanine nucleotide pools of Natural P388 sensitive cell lines measured as conc. of GMP; format: functional, Mus musculus; summary of the method: as §2
[24] = system: P388; assay: The influence (5000 uM) on Guanine nucleotide pools of Natural P388 resistant cell lines measured as conc. of GMP; format: functional, Mus musculus; summary of the method: as §2
[25] = system: P388; assay: The influence (5 uM) on Guanine nucleotide pools of Natural P388 sensitive cell lines measured as conc. of GMP; format: functional, Mus musculus; summary of the method: as §2
[26] = system: P388; assay: The influence (5000 uM) on Guanine nucleotide pools of Natural P388 resistant cell lines measured as conc. of GTP; format: functional, Mus musculus; summary of the method: as §2
[27] = system: P388; assay: The influence (2.5 uM) on Guanine nucleotide pools of Natural P388 sensitive cell lines measured as conc. of GTP; format: functional, Mus musculus; summary of the method: as §2
[28] = system: P388; assay: The influence (5 uM) on Guanine nucleotide pools of Natural P388 sensitive cell lines measured as conc. of GTP; format: functional, Mus musculus; summary of the method: as §2

NC(=O)c1csc([C@H]2O[C@@H](COP(=O)(O)OP(=O)(O)OC[C@H]3O[C@@H](n4cnc5c(N)ncnc54)[C@H](O)[C@@H]3O)[C@H](O)[C@@H]2O)n1
hydrolysis relative to TAD [1]: 100% | Ki [2]: 240 nM | hydrolysis relative to TAD [3]: 100% | IC50 [4]: 2100 nM

NC(=O)c1csc([C@@H]2O[C@H](COP(=O)(O)OP(=O)(O)CC[C@H]3O[C@@H](n4cnc5c(N)ncnc54)[C@H](O)[C@@H]3O)[C@@H](O)[C@H]2O)n1
hydrolysis relative to TAD [1]: 13% | hydrolysis relative to TAD [3]: 37.6% | IC50 [4]: 2800 nM

NC(=O)c1csc([C@@H]2O[C@H](COP(=O)(O)CP(=O)(O)OC[C@@H]3O[C@H](n4cnc5c(N)ncnc54)[C@@H](O)[C@H]3O)[C@@H](O)[C@H]2O)n1
Control [5]: 3% | Control [6]: 3% | hydrolysis relative to TAD [1]: 0% | Ki [2]: 230 nM | Control [7]: 24% | Control [8]: 6% | Control [9]: 34% | Control [10]: 39% | Control [11]: 24% | Control [12]: 8% | Control [13]: 19% | Control [14]: 14% | hydrolysis relative to TAD [3]: 0% | Control [15]: 24% | IC50 [4]: 45000 nM | Control [16]: 5%

NC(=O)c1csc([C@@H]2O[C@H](CO)[C@@H](O)[C@H]2O)n1 [TIAZOFURIN]
Control [17]: 41% | Control [18]: 98% | Control [19]: 111% | Control [20]: 36% | Control [21]: 88% | Control [22]: 74% | Control [23]: 12% | Control [24]: 0% | Control [25]: 8% | Control [26]: 52% | Control [27]: 51% | Control [28]: 34%

NC(=O)c1csc([C@@H]2O[C@H](CCP(=O)(O)OP(=O)(O)OC[C@H]3O[C@@H](n4cnc5c(N)ncnc54)[C@H](O)[C@@H]3O)[C@@H](O)[C@H]2O)n1
hydrolysis relative to TAD [1]: 10.4% | Ki [2]: 1970 nM | hydrolysis relative to TAD [3]: 27.2% | IC50 [4]: 100000 nM
